Laboratory results reported in ChEMBL document CHEMBL1153536, “5-lipoxygenase-activating protein inhibitors: development of 3-[3-tert-butylsulfanyl-1-[4-(6-methoxy-pyridin-3-yl)-benzyl]-5-(pyridin-2-ylmethoxy)-1H-indol-2-yl]-2,2-dimethyl-propionic acid (AM103)” (J Med Chem, 2009).
Active and inactive are the calls of the source. The calls are words filed in the database; no cut-off is given here.

Assays:
[1] = biological target: T1, Arachidonate 5-lipoxygenase-activating protein (Homo sapiens, UniProt P20292); assay: Displacement of [3H]3-[5-(pyrid-2-ylmethoxy)-3-tert-butylthio-1-benzyl-indol-2-yl]-2,2-dimethylpropionic acid from FLAP in human polymorphonuclear cell membrane
T1 sequence (P20292 whole entry): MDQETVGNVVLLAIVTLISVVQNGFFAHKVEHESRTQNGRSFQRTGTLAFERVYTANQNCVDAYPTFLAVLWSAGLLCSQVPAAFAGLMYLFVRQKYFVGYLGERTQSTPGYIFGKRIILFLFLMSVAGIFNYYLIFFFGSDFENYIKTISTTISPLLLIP

[2] = Inhibition of calcium ionophore A-23187-stimulated LTB4 production in human leukocytes by ELISA; type: functional, cell-based; conditions: Leukocyte
Procedure, shortened: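 Dextran-sedimented, hypotonically lysed human leukocytes at 1.25 × 10^5 cells/mL, preincubated 5 min at 37 °C with compound in DMSO. Stimulated 5 min at 37 °C with A23187 (5 μL of 0.5 mM into 250 μL). Supernatant LTB4 measured by ELISA at 1:4 dilution; IC50 by nonlinear regression of % inhibition vs log concentration.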

[3] = system: Blood; assay: Inhibition of calcium ionophore A-23187-stimulated LTB4 production in human whole blood by ELISA; type: functional, tissue-based
Procedure, shortened: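 Heparinized human whole blood preincubated 15 min at 37 °C with compound in DMSO. Stimulated 30 min at 37 °C with A23187 (2 μL of 1.5 mM into 150 μL). Plasma LTB4 measured by ELISA at 1:100 dilution; IC50 by nonlinear regression. A single value is one assay averaging two donors.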

[4] = biological target: T2, Cytochrome P450 3A4 (Homo sapiens, UniProt P08684); assay: Inhibition of CYP3A4; type: ADME
T2 sequence (P08684 whole entry): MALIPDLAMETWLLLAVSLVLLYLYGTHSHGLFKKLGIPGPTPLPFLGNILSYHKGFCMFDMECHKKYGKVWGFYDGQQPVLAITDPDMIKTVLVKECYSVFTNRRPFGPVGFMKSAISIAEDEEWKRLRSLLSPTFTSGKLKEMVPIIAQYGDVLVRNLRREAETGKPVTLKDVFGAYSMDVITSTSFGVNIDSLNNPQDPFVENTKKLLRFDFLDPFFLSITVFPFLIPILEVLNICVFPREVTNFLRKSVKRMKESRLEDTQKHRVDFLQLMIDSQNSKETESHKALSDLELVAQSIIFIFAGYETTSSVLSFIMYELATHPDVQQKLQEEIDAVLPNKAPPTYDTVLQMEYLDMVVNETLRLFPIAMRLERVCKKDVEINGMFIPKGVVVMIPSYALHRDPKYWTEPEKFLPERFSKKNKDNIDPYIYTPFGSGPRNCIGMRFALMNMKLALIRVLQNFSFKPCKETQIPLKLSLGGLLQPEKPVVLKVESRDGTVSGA

[5] = biological target: Cytochrome P450 2C9 (Homo sapiens, UniProt P11712); assay: Inhibition of CYP2C9; type: ADME
Sequence of Cytochrome P450 2C9 (P11712 whole entry): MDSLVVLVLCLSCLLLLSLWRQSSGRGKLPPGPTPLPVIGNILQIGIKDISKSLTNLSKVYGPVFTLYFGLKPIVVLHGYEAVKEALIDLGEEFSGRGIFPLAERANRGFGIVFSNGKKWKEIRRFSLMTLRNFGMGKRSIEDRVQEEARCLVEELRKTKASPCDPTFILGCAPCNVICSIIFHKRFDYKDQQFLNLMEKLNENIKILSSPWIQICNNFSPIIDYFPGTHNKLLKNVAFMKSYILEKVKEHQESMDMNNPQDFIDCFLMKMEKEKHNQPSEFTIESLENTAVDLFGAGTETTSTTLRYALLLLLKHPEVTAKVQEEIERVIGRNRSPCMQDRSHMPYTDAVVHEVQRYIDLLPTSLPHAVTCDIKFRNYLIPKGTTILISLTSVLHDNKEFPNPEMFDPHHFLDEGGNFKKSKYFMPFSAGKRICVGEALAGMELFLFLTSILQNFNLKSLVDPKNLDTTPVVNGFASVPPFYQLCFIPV

[6] = biological target: Cytochrome P450 2D6 (Homo sapiens, UniProt P10635); assay: Inhibition of CYP2D6; type: ADME
Sequence of Cytochrome P450 2D6 (P10635 whole entry): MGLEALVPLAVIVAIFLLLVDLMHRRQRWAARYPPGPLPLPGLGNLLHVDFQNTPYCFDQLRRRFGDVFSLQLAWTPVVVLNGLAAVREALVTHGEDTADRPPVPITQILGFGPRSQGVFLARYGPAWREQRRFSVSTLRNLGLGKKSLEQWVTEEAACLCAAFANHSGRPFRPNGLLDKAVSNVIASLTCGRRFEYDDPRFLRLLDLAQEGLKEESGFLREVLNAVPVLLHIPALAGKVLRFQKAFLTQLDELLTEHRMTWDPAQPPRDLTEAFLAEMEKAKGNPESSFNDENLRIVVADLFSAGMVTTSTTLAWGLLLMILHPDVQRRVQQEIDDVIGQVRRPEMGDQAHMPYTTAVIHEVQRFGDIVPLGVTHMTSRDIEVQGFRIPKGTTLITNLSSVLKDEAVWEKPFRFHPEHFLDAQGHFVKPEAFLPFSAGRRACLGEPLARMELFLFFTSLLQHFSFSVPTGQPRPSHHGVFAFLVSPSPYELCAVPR

[7] = system: Rattus norvegicus; assay: (§1) Bioavailability in Sprague-Dawley rat at 2 mg/kg, iv and 10 mg/kg, po; type: ADME, organism-based; conditions: in vivo
Procedure, shortened: (§2)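 Male rats fasted overnight, 2 or 3 per route. Dosing was 2 mg/kg i.v. as a jugular bolus in PEG400/ethanol/water (40/10/50) and 10 mg/kg p.o. by gavage in 0.5% methylcellulose. Jugular cannula blood was sampled up to 24 h (8-9 samples). Plasma was acetonitrile-precipitated with buspirone internal standard and quantified by LC-MS/MS, positive ESI MRM, calibration […], LLOQ 1-5 ng/mL.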

[8] = Half life in Sprague-Dawley rat at 2 mg/kg, iv; type: ADME, organism-based; parameters: dose 2 mg/kg, route intravenous; conditions: in vivo; procedure, shortened: as §2
[9] = Cmax in Sprague-Dawley rat after 10 mg/kg oral dose; type: ADME, organism-based; parameters: dose 10 mg/kg, route oral; conditions: in vivo; procedure, shortened: as §2
[10] = Volume of distribution at steady state in Sprague-Dawley rat at 2 mg/kg, iv and 10 mg/kg, po; type: ADME, organism-based; conditions: in vivo, read-out: Vdss; procedure, shortened: as §2
[11] = biological target: T2, Cytochrome P450 3A4; assay: Inhibition of CYP3A4 assessed as inhibition rate
[12] = as §1; type: ADME, organism-based; conditions: Sprague-Dawley, in vivo; procedure, shortened: as §2
[13] = AUC in Sprague-Dawley rat at 10 mg/kg, po; type: ADME, organism-based; parameters: dose 10 mg/kg, route oral; conditions: plasma; procedure, shortened: as §2
[14] = Clearance in Sprague-Dawley rat at 2 mg/kg, iv and 10 mg/kg, po; type: ADME, organism-based; conditions: in vivo; procedure, shortened: as §2
[15] = biological target: P2Y purinoceptor 12 (Homo sapiens, UniProt Q9H244); assay: Agonist activity at human P2Y12 receptor; type: functional
Sequence of P2Y purinoceptor 12 (Q9H244 whole entry): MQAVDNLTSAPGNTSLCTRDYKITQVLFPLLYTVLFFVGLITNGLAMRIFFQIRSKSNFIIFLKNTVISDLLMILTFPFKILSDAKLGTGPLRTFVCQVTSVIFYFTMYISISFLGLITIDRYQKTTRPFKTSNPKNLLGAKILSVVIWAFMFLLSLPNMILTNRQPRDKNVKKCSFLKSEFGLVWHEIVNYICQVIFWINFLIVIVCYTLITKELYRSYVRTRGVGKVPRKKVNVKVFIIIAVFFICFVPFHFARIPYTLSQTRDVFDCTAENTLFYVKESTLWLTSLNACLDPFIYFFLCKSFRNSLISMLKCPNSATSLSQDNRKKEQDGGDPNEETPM

[16] = Bioavailability in dog at 2 mg/kg, iv and 5 mg/kg, po; type: ADME, organism-based, Canis lupus familiaris; conditions: in vivo
[17] = biological target: T3, Cytochrome P450 1A2 (Homo sapiens, UniProt P05177); assay: Inhibition of CYP1A2; type: ADME
T3 sequence (P05177 whole entry): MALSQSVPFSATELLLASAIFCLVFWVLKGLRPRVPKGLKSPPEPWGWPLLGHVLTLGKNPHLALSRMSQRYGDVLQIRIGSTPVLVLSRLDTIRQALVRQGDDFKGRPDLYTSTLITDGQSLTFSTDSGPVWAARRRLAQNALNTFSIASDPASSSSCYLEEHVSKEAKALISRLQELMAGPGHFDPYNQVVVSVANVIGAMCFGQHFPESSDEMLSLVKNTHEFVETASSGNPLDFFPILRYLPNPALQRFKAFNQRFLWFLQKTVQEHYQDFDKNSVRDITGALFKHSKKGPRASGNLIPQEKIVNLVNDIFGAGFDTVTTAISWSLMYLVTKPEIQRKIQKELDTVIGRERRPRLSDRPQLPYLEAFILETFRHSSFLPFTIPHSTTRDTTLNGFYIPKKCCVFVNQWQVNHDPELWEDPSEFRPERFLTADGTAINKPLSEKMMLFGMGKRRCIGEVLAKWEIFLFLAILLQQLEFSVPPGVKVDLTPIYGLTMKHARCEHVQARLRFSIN

[18] = biological target: Cytochrome P450 2C19 (Homo sapiens, UniProt P33261); assay: Inhibition of CYP2C19; type: ADME
Sequence of Cytochrome P450 2C19 (P33261 whole entry): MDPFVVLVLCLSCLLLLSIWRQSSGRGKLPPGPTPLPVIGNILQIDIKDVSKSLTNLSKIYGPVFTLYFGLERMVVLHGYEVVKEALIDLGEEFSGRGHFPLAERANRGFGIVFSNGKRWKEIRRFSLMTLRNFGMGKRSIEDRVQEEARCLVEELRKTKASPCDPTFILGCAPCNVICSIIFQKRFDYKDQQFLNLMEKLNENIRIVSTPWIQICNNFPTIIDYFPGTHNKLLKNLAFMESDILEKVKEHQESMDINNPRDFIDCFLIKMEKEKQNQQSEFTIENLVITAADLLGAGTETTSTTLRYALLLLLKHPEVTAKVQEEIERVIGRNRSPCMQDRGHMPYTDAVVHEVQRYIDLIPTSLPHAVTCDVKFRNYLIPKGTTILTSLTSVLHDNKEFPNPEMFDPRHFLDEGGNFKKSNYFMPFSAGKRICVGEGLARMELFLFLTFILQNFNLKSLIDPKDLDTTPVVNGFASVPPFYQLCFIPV

[19] = Volume of distribution in dog at 2 mg/kg, iv and 5 mg/kg, po; type: ADME, organism-based, Canis lupus familiaris; conditions: in vivo
[20] = Half life in dog at 2 mg/kg, iv; type: ADME, organism-based, Canis lupus familiaris; parameters: dose 2 mg/kg, route intravenous; conditions: in vivo
[21] = system: Mus musculus; assay: Antiasthamatic activity against ovalbumin-induced airway lung inflammation in BALB/c mouse bronchoalveolar lavage model assessed as inhibition of increase om cysteinyl leukotrienes level at 10 mg/kg, po every 6 hrs administered 2 hrs prior to ovalbumin-challenge after 24 hrs; type: functional
Procedure, shortened: (§3)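 Female BALB/c mice (20-25 g) were sensitized i.p. with OVA 100 μg/alum on days 0 and 14, then given intranasal OVA 50 μg in saline on day 21 under isoflurane. Oral 0.5% methocel vehicle or drug 10 mg/kg started 2 h before challenge, then every 6 h (4 doses). BAL with 4 × 0.3 mL PBS at 24 h; CysLTs and IL-5 by EIA, EPO by peroxidase assay.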

[22] = system: Mus musculus; assay: Antiasthamatic activity against ovalbumin-induced airway lung inflammation in BALB/c mouse bronchoalveolar lavage model assessed as inhibition of increase in eosinophile peroxidase level at 10 mg/kg, po every 6 hrs administered 2 hrs prior to ovalbumin-challenge after 24 hrs; type: functional; procedure, shortened: as §3
[23] = system: Mus musculus; assay: Antiasthamatic activity against ovalbumin-induced airway lung inflammation in BALB/c mouse bronchoalveolar lavage model assessed as inhibition of increase in IL5 level at 10 mg/kg, po every 6 hrs administered 2 hrs prior to ovalbumin-challenge after 24 hrs; type: functional, organism-based; parameters: dose 10 mg/kg; procedure, shortened: as §3
[24] = Plasma concentration in BALB/c mouse at 10 mg/kg, po after 6 hrs; type: ADME, organism-based; parameters: dose 10 mg/kg, route oral
Procedure, shortened: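 Female BALB/c mice, separate cohort (n = 6). Single oral dose 10 mg/kg; plasma drug level measured 6 h post-dose.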

[25] = biological target: CYP3A4 (Homo sapiens, UniProt P08684); assay: Inhibition of CYP3A4 at 10 uM; type: ADME
Sequence of CYP3A4 (P08684 whole entry): as the sequence (P08684 whole entry) above

[26] = Half life in Sprague-Dawley rat at 10 mg/kg, po; type: ADME, organism-based; parameters: dose 10 mg/kg, route oral; conditions: in vivo; procedure, shortened: as §2
[27] = system: Rattus norvegicus; assay: Volume of distribution at steady state in Sprague-Dawley rat at 10 mg/kg, po; type: ADME, organism-based; parameters: dose 10 mg/kg, route oral; conditions: in vivo; procedure, shortened: as §2
[28] = Clearance in Sprague-Dawley rat 10 mg/kg, po; type: ADME, organism-based; parameters: dose 10 mg/kg, route oral; conditions: in vivo; procedure, shortened: as §2

Compound | IC50 [1] | IC50 [2] | IC50 [3] | IC50 [4] | IC50 [5] | IC50 [6] | Cmax [9] | TDI [11] | other results
CC(C)(C)Sc1c(CC(C)(C)C(=O)O)n(Cc2ccc(-c3ncccn3)cc2)c2ccc(OCc3ccccn3)cc12 | 6.9 nM | 6.4 nM | 1210 nM | > 10000 nM | > 10000 nM | > 10000 nM | – | – | –
COc1ccc(-c2ccc(Cn3c(CC(C)(C)C(=O)O)c(SC(C)(C)C)c4cc(OCc5ccccn5)ccc43)cc2)nn1 | 4 nM | 3.6 nM | 1580 nM | 15100 nM | 26900 nM | > 30000 nM | 7900 ng/mL | – | F [7]: 42%; half-life [8]: 2.1 h; Vd [10]: 0.47 L/kg
CC(C)(C)Sc1c(CC(C)(C)C(=O)O)n(Cc2ccc(-c3nccs3)cc2)c2ccc(OCc3ccccn3)cc12 | 4.8 nM | 1 nM | 273 nM | 1400 nM | 9100 nM | 4000 nM | 4300 ng/mL | 0.033 min⁻¹ | bioavailability [12]: 50%; half-life [8]: 6.3 h; AUC [13]: 9540 ng·h/mL; clearance [14]: 8.6 mL/min/kg; Vd [10]: 0.71 L/kg
CC(C)(C)Sc1c(CC(C)(C)C(=O)O)n(Cc2ccc(-c3ncc(F)s3)cc2)c2ccc(OCc3ccccn3)cc12 | 2.1 nM | – | – | – | – | – | – | 0.017 min⁻¹ | –
CCCCC/C=C\C\C=C/C=C/C=C/[C@@H](SC[C@H](N)C(=O)O)[C@@H](O)CCCC(=O)O [LEUKOTRIEN E4] | – | – | – | – | – | – | – | – | EC50 [15]: 1.3 nM
COc1ccc(-c2ccc(Cn3c(CC(C)(C)C(=O)O)c(SC(C)(C)C)c4cc(OCc5ccccn5)ccc43)cc2)cn1 | 4.2 nM | 0.5 nM | 349 nM | > 50000 nM | > 50000 nM | > 30000 nM | 9000 ng/mL | 0.015 min⁻¹ | bioavailability [16]: 64%; IC50 [17]: > 50000 nM; bioavailability [12]: 100%; half-life [8]: 2.2 h; AUC [13]: 26000 ng·h/mL; clearance [14]: 5.4 mL/min/kg; Vd [10]: 0.3 L/kg; IC50 [18]: > 50000 nM; Vd [19]: 0.41 L/kg; half-life [20]: 5.2 h; inhibition in vivo at 10 mg/kg [21]: 60%; inhibition in vivo at 10 mg/kg [22]: 60%; Activity [23]: Active; concentration at 6 h [24]: 406 nM
COc1ccc(-c2ccc(Cn3c(CC(C)(C)C(=O)O)c(SC(C)(C)C)c4cc(OCc5ccccn5)ccc43)cc2)nc1 | 6.8 nM | 4.1 nM | 277 nM | – | > 10000 nM | > 10000 nM | 21800 ng/mL | – | inhibition at 10 µM [25]: 61%; bioavailability [12]: 100%; AUC [13]: 61600 ng·h/mL; half-life [26]: 1.9 h; Vdss [27]: 0.51 L/kg; CL/F [28]: 2.8 mL/min/kg
COc1nc(-c2ccc(Cn3c(CC(C)(C)C(=O)O)c(SC(C)(C)C)c4cc(OCc5ccccn5)ccc43)cc2)cs1 | 3.3 nM | – | – | – | – | – | – | 0.018 min⁻¹ | –
CC(C)(C)Sc1c(CC(C)(C)C(=O)O)n(Cc2ccc(-c3cncnc3)cc2)c2ccc(OCc3ccccn3)cc12 | 7.7 nM | 3.3 nM | 1040 nM | – | – | – | – | – | –
CC(C)(Cc1c(C(=O)C2CCC2)c2cc(OCc3ccccn3)ccc2n1Cc1ccc(-c2nccs2)cc1)C(=O)O | 444 nM | 130 nM | 33500 nM | – | – | – | – | – | –
Cc1ccc(-c2ccc(Cn3c(CC(C)(C)C(=O)O)c(SC(C)(C)C)c4cc(OCc5ccccn5)ccc43)cc2)nn1 | 27 nM | 17 nM | 4370 nM | – | – | – | – | – | –
Cc1ccc(-c2ccc(Cn3c(CC(C)(C)C(=O)O)c(SC(C)(C)C)c4cc(OCc5ccccn5)ccc43)cc2)cn1 | 6.5 nM | 1.3 nM | 577 nM | – | 10000 nM | > 10000 nM | – | – | inhibition at 10 µM [25]: 64%
